ChEMBL document CHEMBL1154621, “Structure-based design of DevR inhibitor active against nonreplicating Mycobacterium tuberculosis” (J Med Chem, 2009)
pIC50: −log10 of the molar value. Activity calls are given as the source filed them. The calls are words filed in the database; no cut-off is given here.

Legend:
[1] = biological target: T1, DNA-binding transcriptional activator DevR/DosR (Mycobacterium tuberculosis, UniProt P9WMF9); test: Inhibition of DevR region-dependent Rv3134c promoter activity in Mycobacterium tuberculosis H37Rv after 48 hrs by GFP reporter gene assay
Outline: (§1)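 H37Rv carrying DevR-regulated promoter-gfp plasmids, grown in Dubos/Tween/ADC medium to OD595 ~0.4 and diluted to OD ~0.05. Exposed to 2-fold serial compound dilutions from DMSO stocks for 48 h at 37 °C. Fluorescence corrected for vector and compound background. Percent inhibition = [1 - RFUcompound/RFUDMSO] × 100; mean ± SD of three experiments, each in triplicate wells.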

[2] = biological target: T1, DNA-binding transcriptional activator DevR/DosR; test: Inhibition of Mycobacterium tuberculosis phosphorylated DevR binding to fdxA promoter DNA after 10 mins by EMSA
Outline: (§2)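 N-terminal GST-tagged DevR was phosphorylated with acetyl phosphate; DevR~P (1 μM final) was preincubated 10 min at 30 °C with or without compound. ~2 ng 32P end-labelled fdxA promoter PCR probe was added and incubated 30 min on ice in binding buffer. Complexes resolved by gel electrophoresis.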

[3] = biological target: DNA-binding transcriptional activator DevR/DosR (Mycobacterium tuberculosis) (UniProt P9WMF9); test: Inhibition of DevR region-dependent Rv3134c promoter activity in Mycobacterium tuberculosis H37Rv at 250 uM after 48 hrs by GFP reporter gene assay; outline: as §1
[4] = biological target: DNA-binding transcriptional activator DevR/DosR (Mycobacterium tuberculosis) (UniProt P9WMF9); test: Inhibition of Mycobacterium tuberculosis phosphorylated DevR binding to fdxA promoter DNA at 250 uM after 10 mins by EMSA; outline: as §2
[5] = system: Mycobacterium tuberculosis; test: Inhibition of constitutive sigA promoter activity in Mycobacterium tuberculosis H37Rv; assay type: functional, organism-based
Outline: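 Strains carrying Rv3134c or sigA promoter-gfp were grown in 7H9/Tween/ADC to OD595 ~0.40. Washed twice with PBS, resuspended in PBS (starved) or medium, and diluted to OD595 ~0.02. 1 mL aliquots incubated; 200 μL samples taken weekly to measure GFP fluorescence.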

[6] = biological target: DNA-binding transcriptional activator DevR/DosR (Mycobacterium tuberculosis) (UniProt P9WMF9); test: Inhibition of Mycobacterium tuberculosis phosphorylated DevR binding to fdxA promoter DNA at 500 uM after 10 mins by EMSA; outline: as §2
[7] = system: Mycobacterium tuberculosis; test: Antimycobacterial activity against 30 day old non-replicating dormant cultures of Mycobacterium tuberculosis H37Rv assessed as revival of bacterial viability exposed for 11 days measured after 30 days post exposure by resazurin reduction assay; assay type: functional, organism-based
Outline: (§3)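 Hypoxic cultures were pelleted at 11000g at the end of exposure (30 days if compound was given on day 0, 41 days if given on day 30). Washed and resuspended in 4 mL 7H9 with 5% OADC and 0.1% Tween-80. Grown aerobically at 190 rpm, 37 °C. Aliquots taken every 5 days; recovery read by resazurin reduction and OD595, scored 1-40 with day 0 = 1.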

[8] = system: Mycobacterium tuberculosis; test: Antimycobacterial activity against 30 day old non-replicating dormant cultures of Mycobacterium tuberculosis H37Rv assessed as reduction of bacterial viability measured after 11 days by resazurin reduction assay; assay type: functional, organism-based
Outline: (§4)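 H37Rv grown in Dubos medium to OD595 ~0.4, diluted to OD595 0.003; 2 mL aliquots held static in sealed 4 mL tubes for 30 days until hypoxic. Compounds added to these dormant cultures for a further 11 days. Metronidazole and isoniazid were controls. Read by CFU plating of aliquots, then resazurin 0.02% plus Tween-80 20% injected, overnight incubation, resazurin reduction (HyRRA).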

[9] = biological target: DNA-binding protein HupB (Mycobacterium tuberculosis (strain ATCC 25177 / H37Ra)) (UniProt A5U6Z7); test: Inhibition of Mycobacterium tuberculosis HupB binding to fdxA promoter DNA at 500 uM by EMSA
Outline: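 Purified HupB protein incubated with compound, then ~2 ng 32P-labelled fdxA promoter probe added for 30 min on ice in binding buffer. Complexes resolved by gel shift electrophoresis against positive and negative controls.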

[10] = system: Mycobacterium tuberculosis; test: Antimycobacterial activity against hypoxic dormant cultures of Mycobacterium tuberculosis H37Rv assessed as revival of bacterial viability at 131 ug/mL administered on day 0 into hypoxic tubes measured after 30 days under hypoxic conditions by resazurin reduction assay; assay type: functional, organism-based; outline: as §3
[11] = system: Mycobacterium tuberculosis; test: Antimycobacterial activity against nutrient starvation-induced dormant Mycobacterium tuberculosis H37Rv expressing Rv3134c/sigA promoter driven GFP reporter genes; assay type: functional, organism-based
[12] = biological target: DNA-binding transcriptional activator DevR/DosR (Mycobacterium tuberculosis) (UniProt P9WMF9); test: Inhibition of Mycobacterium tuberculosis phosphorylated DevR binding to fdxA promoter DNA added before DevR phosphorylation by EMSA
[13] = system: Mycobacterium tuberculosis; test: Antimycobacterial activity against hypoxic dormant cultures of Mycobacterium tuberculosis H37Rv assessed as reduction of bacterial viability at 131 ug/mL administered on day 0 into hypoxic tubes measured after 30 days by resazurin reduction assay; assay type: functional
Outline: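 H37Rv in Dubos medium at OD595 0.003; 2 mL aliquots in sealed 4 mL tubes held static, compound injected on day 0. Incubated until methylene blue decolorized (anaerobiosis, ~30 days). CFU plating of aliquots, then resazurin 0.02% and Tween-80 20% injected, overnight incubation, viability by resazurin reduction (HyRRA). DMSO control matched.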

[14] = system: Mycobacterium tuberculosis; test: Antimycobacterial activity against 30 day old non-replicating dormant cultures of Mycobacterium tuberculosis H37Rv assessed as reduction of bacterial viability at 131 ug/mL measured after 11 days by resazurin reduction assay; assay type: functional, organism-based; outline: as §4
[15] = biological target: T1, DNA-binding transcriptional activator DevR/DosR; test: Inhibition of DevR region-dependent hspX promoter activity in Mycobacterium tuberculosis H37Rv after 48 hrs by GFP reporter gene assay; outline: as §1
[16] = biological target: DNA-binding transcriptional activator DevR/DosR (Mycobacterium tuberculosis) (UniProt P9WMF9); test: Inhibition of Mycobacterium tuberculosis phosphorylated DevR binding to fdxA promoter DNA added after DevR phosphorylation by EMSA
[17] = system: Mycobacterium tuberculosis; test: Antimycobacterial activity against 30 day old non-replicating dormant cultures of Mycobacterium tuberculosis H37Rv assessed as revival of bacterial viability at 131 ug/mL exposed for 11 days measured after 30 days post exposure by resazurin reduction assay; assay type: functional, organism-based; outline: as §3
[18] = biological target: T1, DNA-binding transcriptional activator DevR/DosR; test: Inhibition of DevR region-dependent narK2 promoter activity in Mycobacterium tuberculosis H37Rv after 48 hrs by GFP reporter gene assay; outline: as §1
[19] = system: Mycobacterium tuberculosis; test: Antimycobacterial activity against aerobic Mycobacterium tuberculosis H37Rv by resazurin reduction based REMA assay; assay type: functional, organism-based
Outline: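 Aerobic H37Rv exposed to compounds in triplicate cultures for 7 days. Then 0.02% resazurin and 20% Tween-80 added; after 48 h, blue-to-pink colour change read, with fluorescence at excitation 530 nm, emission 590 nm.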

T1 sequence (P9WMF9 whole entry): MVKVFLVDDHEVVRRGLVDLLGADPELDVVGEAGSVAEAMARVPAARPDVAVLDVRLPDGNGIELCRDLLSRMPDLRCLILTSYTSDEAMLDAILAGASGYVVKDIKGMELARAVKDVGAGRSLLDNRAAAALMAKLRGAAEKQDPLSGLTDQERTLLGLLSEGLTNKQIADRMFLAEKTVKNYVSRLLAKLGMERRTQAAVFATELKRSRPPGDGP
Sequence of DNA-binding transcriptional activator DevR/DosR (Mycobacterium tuberculosis) (P9WMF9 whole entry): as above
Sequence of DNA-binding protein HupB (Mycobacterium tuberculosis (strain ATCC 25177 / H37Ra)) (A5U6Z7 whole entry): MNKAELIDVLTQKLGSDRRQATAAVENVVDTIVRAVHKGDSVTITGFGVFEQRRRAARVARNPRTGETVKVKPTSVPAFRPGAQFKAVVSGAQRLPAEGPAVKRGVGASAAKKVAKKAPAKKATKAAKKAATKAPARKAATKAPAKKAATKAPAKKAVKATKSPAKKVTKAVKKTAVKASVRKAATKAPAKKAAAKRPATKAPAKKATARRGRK

| Structure (SMILES) | IC50 [1] | IC50 [2] | IC50 ([1]; read-out: IC50 (converted)) [µM] | IC50 ([2]; read-out: IC50 (converted)) [µM] | inhibition [3] [%] | Activity [5] | other results |
| --- | --- | --- | --- | --- | --- | --- | --- |
| COc1cc(Br)cc(/C=C2/SC(Nc3cccc(C(=O)O)c3)=NC2=O)c1O | Not Active | Not Active | – | – | – | – | – |
| COc1cc(NC(=O)CCc2ccc(OCc3ccc(Cl)cc3)c(OC)c2)c(OC)cc1Cl | – | – | 249 | 295 | 50 | Active | Activity [4]: Active |
| Nc1nc2c(nc(Br)n2[C@H]2O[C@H](CO)[C@@H](O)[C@@H]2O)c(=O)[nH]1 | Not Active | Not Active | – | – | – | – | – |
| COc1cc(NC(=O)c2cc3ccccc3o2)ccc1NC(=O)c1ccccc1Cl | – | – | 300 | 200 | 30 | Active | Activity [4]: Active |
| C=CCc1cc(/C=C2\NC(=O)N(c3ccccc3F)C2=O)cc(OCC)c1O | – | – | 311 | 259 | 30 | Active | inhibition [6]: 100% |
| NNC(=O)c1ccncc1 | – | – | – | – | – | – | Activity [7]: inactive; Activity [8]: inactive |
| COC(=O)c1ccc(Cl)c(NC(=O)c2ccc(CN3CCOCC3)cc2)c1 | Not Active | Not Active | – | – | – | – | – |
| COc1cc(C(=O)NCC(=O)NN)cc(OC)c1OC | Not Active | Not Active | – | – | – | – | – |
| COc1cc(NC(=O)c2ccc(-c3cc4ccccc4oc3=O)cc2)ccc1NC(=O)c1ccccc1Cl | – | – | 125 | < 49.9 | 50 | inactive | Activity [9]: inactive; Activity [10]: Active; Activity [4]: Active; Activity [11]: inactive; Activity [12]: Active; Activity [13]: >99%; Activity [14]: inactive; pIC50 [15]: > 3.90; Activity [16]: Active; Activity [17]: inactive; pIC50 [18]: > 3.90; Activity [19]: inactive |
| Cc1ncc([N+](=O)[O-])n1CCO | – | – | – | – | – | – | Activity [7]: Active; Activity [8]: Active |
| O=c1[nH]cc(/N=C/c2cc([N+](=O)[O-])ccc2O)c(=O)[nH]1 | Not Active | Not Active | – | – | – | – | – |
| Cc1cc(=O)[nH]c2sc(C(=O)c3ccc(Br)cc3)c(N)c12 | Not Active | Not Active | – | – | – | – | – |
| O=C(NCc1ccccc1)c1ccccc1NS(=O)(=O)c1ccc2c(c1)OCCO2 | Not Active | Not Active | – | – | – | – | – |
